ChEMBL document CHEMBL2146464, “Structure-activity relationship study of nitrosopyrimidines acting as antifungal agents” (Bioorg Med Chem, 2012)
In brackets after ≈: the same amount, converted by molar mass. Activity calls are given as the source filed them. No cut-off for these calls is given here.

Legend:
Candida albicans [1] = assay: Antifungal activity against Candida albicans ATCC 10231 assessed as growth inhibition at 31.25 ug/mL after 24 hrs by microplate reader analysis; assay type: functional; settings: ATCC 10231, 24 h, read-out: GI
In short: (§1)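 96-well RPMI-1640 wells with compound at final 250–0.98 µg/mL (DMSO ≤1%). Inoculum 100 µL, 1–5 × 10³ CFU/mL, 200 µL final. Each well includes growth (DMSO, no compound) and sterility controls. % inhibition = 100 − (CTW−SCW)/(GCW−SCW) × 100, run in duplicate.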

Candida tropicalis [2] = assay: Antifungal activity against Candida tropicalis after 48 hrs by NCCLS broth microdilution method; assay type: functional; settings: read-out: MIC100
In short: (§2)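 Yeast MIC by NCCLS M27-A3 broth microdilution in RPMI-1640 buffered to pH 7.0 with MOPS. Twofold dilutions of 250–0.98 µg/mL, final DMSO ≤1%. Inoculum 1–5 × 10³ CFU/mL. Incubated at 30 °C in a moist dark chamber. Read visually at 48 h. MIC100 is the lowest concentration with no visible growth versus drug-free control.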

Cryptococcus neoformans [3] = assay: Antifungal activity against Cryptococcus neoformans ATCC 32264 assessed as growth inhibition at 7.8 ug/mL after 48 hrs by microplate reader analysis; assay type: functional; settings: ATCC 32264, 48 h, read-out: GI
In short: (§3)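 Microplate growth-inhibition assay in RPMI-1640, compound at final 250–0.98 µg/mL (DMSO ≤1%). Inoculum 1–5 × 10³ CFU/mL. Sterility and DMSO growth controls included. Percent inhibition is computed from blank-corrected OD relative to the growth control, tested in duplicate.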

Cryptococcus neoformans [4] = assay: Antifungal activity against Cryptococcus neoformans ATCC 32264 assessed as growth inhibition at 62.5 ug/mL after 48 hrs by microplate reader analysis; assay type: functional; settings: ATCC 32264, 48 h, read-out: GI; in short: as §3
[5] = system: Trichophyton mentagrophytes; assay: Antifungal activity against Trichophyton mentagrophytes ATCC 9972 by NCCLS broth microdilution method; assay type: functional; settings: read-out: MIC100
In short: (§4)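 MIC by broth microdilution per NCCLS M27-A3/M38-A2 in RPMI-1640 buffered to pH 7.0 with MOPS. Twofold dilutions from 250–0.98 µg/mL, final DMSO ≤1%. Inoculum 1–5 × 10³ CFU/mL. Incubated in a moist dark chamber, 30 °C for Aspergillus and 28–30 °C for dermatophytes. Read visually when control growth allowed. Endpoint is the lowest concentration giving total inhibition of visible growth (MIC100).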

Candida tropicalis [6] = assay: Antifungal activity against Candida tropicalis assessed as growth inhibition at 31.25 ug/mL by microplate reader analysis; assay type: functional; settings: read-out: GI
Cryptococcus neoformans [7] = assay: Antifungal activity against Cryptococcus neoformans ATCC 32264 after 48 hrs by microplate reader analysis; assay type: functional; settings: ATCC 32264, 48 h; in short: as §3
Cryptococcus neoformans [8] = assay: Antifungal activity against Cryptococcus neoformans ATCC 32264 assessed as growth inhibition at 125 ug/mL after 48 hrs by microplate reader analysis; assay type: functional; settings: ATCC 32264, 48 h, read-out: GI; in short: as §3
Trichophyton rubrum [9] = assay: Antifungal activity against Trichophyton rubrum CCC 110 by NCCLS broth microdilution method; assay type: functional; settings: read-out: MIC100; in short: as §4
Nannizzia gypsea = assay: Antifungal activity against Microsporum gypseum CCC 115 at 0.98 to 250 ug/mL by NCCLS broth microdilution method; assay type: functional, organism-based; in short: as §4
Candida albicans [10] = assay: Antifungal activity against Candida albicans ATCC 10231 assessed as growth inhibition at 7.8 ug/mL after 24 hrs by microplate reader analysis; assay type: functional; settings: ATCC 10231, 24 h, read-out: GI; in short: as §1
Candida albicans [11] = assay: Fungicidal activity against Candida albicans ATCC 10231 after 48 hrs by agar plate dilution method; assay type: functional; settings: ATCC 10231, 48 h
In short: (§5)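 MFC: after the microdilution MIC, material from each clear well was plated onto RPMI-1640 agar buffered with MOPS. Plates incubated at 30 °C and read after 48 h. MFC is the lowest concentration giving total inhibition of visible growth.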

Candida albicans [12] = assay: Antifungal activity against Candida albicans ATCC 10231 assessed as growth inhibition at 125 ug/mL after 24 hrs by microplate reader analysis; assay type: functional; settings: ATCC 10231, 24 h, read-out: GI; in short: as §1
Candida albicans [13] = assay: Antifungal activity against Candida albicans ATCC 10231 after 48 hrs by NCCLS broth microdilution method; assay type: functional; settings: ATCC 10231, 48 h, read-out: MIC100; in short: as §2
Candida albicans [14] = assay: Antifungal activity against Candida albicans ATCC 10231 assessed as growth inhibition at 250 ug/mL after 24 hrs by microplate reader analysis; assay type: functional; settings: ATCC 10231, 24 h, read-out: GI; in short: as §1
Candida albicans [15] = assay: Antifungal activity against Candida albicans ATCC 10231 after 24 hrs by microplate reader analysis; assay type: functional; settings: ATCC 10231, 24 h; in short: as §1
Cryptococcus neoformans [16] = assay: Antifungal activity against Cryptococcus neoformans ATCC 32264 assessed as growth inhibition at 250 ug/mL after 48 hrs by microplate reader analysis; assay type: functional; settings: ATCC 32264, 48 h, read-out: GI; in short: as §3
Candida tropicalis [17] = assay: Antifungal activity against Candida tropicalis assessed as growth inhibition at 250 ug/mL by microplate reader analysis; assay type: functional; settings: read-out: GI
Cryptococcus neoformans [18] = assay: Antifungal activity against Cryptococcus neoformans ATCC 32264 after 48 hrs by NCCLS broth microdilution method; assay type: functional; settings: ATCC 32264, 48 h, read-out: MIC100; in short: as §2
Candida tropicalis [19] = assay: Antifungal activity against Candida tropicalis by microplate reader analysis; assay type: functional
Candida tropicalis [20] = assay: Antifungal activity against Candida tropicalis assessed as growth inhibition at 62.5 ug/mL by microplate reader analysis; assay type: functional; settings: read-out: GI
Candida albicans [21] = assay: Antifungal activity against Candida albicans ATCC 10231 assessed as growth inhibition at 3.9 ug/mL after 24 hrs by microplate reader analysis; assay type: functional; settings: ATCC 10231, 24 h, read-out: GI; in short: as §1
Cryptococcus neoformans [22] = assay: Antifungal activity against Cryptococcus neoformans ATCC 32264 assessed as growth inhibition at 15.6 ug/mL after 48 hrs by microplate reader analysis; assay type: functional; settings: ATCC 32264, 48 h, read-out: GI; in short: as §3
Trichophyton rubrum [23] = assay: Fungicidal activity against Trichophyton rubrum CCC 110 at 0.98 to 250 ug/mL after 48 hrs by agar plate dilution method; assay type: functional, organism-based
In short: (§6)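 Samples from each clear well of the MIC broth microdilution tray were plated onto RPMI-1640 agar buffered with MOPS. That tray had compounds twofold diluted in RPMI (pH 7.0, MOPS) from 250–0.98 µg/mL with inoculum of 1–5 × 10³ CFU/mL, incubated at 28–30 °C for dermatophytes. Plates were incubated at 30 °C and read at 48 h. MFC was taken as the lowest concentration giving total inhibition of visible growth.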

Candida tropicalis [24] = assay: Antifungal activity against Candida tropicalis assessed as growth inhibition at 7.8 ug/mL by microplate reader analysis; assay type: functional; settings: read-out: GI
Candida tropicalis [25] = assay: Antifungal activity against Candida tropicalis assessed as growth inhibition at 3.9 ug/mL by microplate reader analysis; assay type: functional; settings: read-out: GI
Candida albicans [26] = assay: Antifungal activity against Candida albicans ATCC 10231 assessed as growth inhibition at 62.5 ug/mL after 24 hrs by microplate reader analysis; assay type: functional; settings: ATCC 10231, 24 h, read-out: GI; in short: as §1
Cryptococcus neoformans [27] = assay: Antifungal activity against Cryptococcus neoformans ATCC 32264 assessed as growth inhibition at 31.25 ug/mL after 48 hrs by microplate reader analysis; assay type: functional; settings: ATCC 32264, 48 h, read-out: GI; in short: as §3
Cryptococcus neoformans [28] = assay: Antifungal activity against Cryptococcus neoformans ATCC 32264 assessed as growth inhibition at 3.9 ug/mL after 48 hrs by microplate reader analysis; assay type: functional; settings: ATCC 32264, 48 h, read-out: GI; in short: as §3
Cryptococcus neoformans [29] = assay: Fungicidal activity against Cryptococcus neoformans ATCC 32264 after 48 hrs by agar plate dilution method; assay type: functional; settings: ATCC 32264, 48 h; in short: as §5
Aspergillus flavus = assay: Antifungal activity against Aspergillus flavus ATCC 9170 at 0.98 to 250 ug/mL by NCCLS broth microdilution method; assay type: functional, organism-based; in short: as §4
[30] = Acute toxicity in bony fish assessed as mortality at 35 ug/mL after 96 hrs; settings: actinopterygii; read-out: Activity
In short: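 Guppy (Poecilia reticulata) acute static exposure: 10 fish per concentration in 2 L wide-mouthed jars holding the test solution. Compounds were added from […] to give the final concentrations. Dead fish were counted and removed every 24 h, with general condition noted; percentage mortality was scored at 96 h. Two experiments, each in triplicate.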

Candida tropicalis [31] = assay: Fungicidal activity against Candida tropicalis after 48 hrs by agar plate dilution method; assay type: functional; in short: as §5
Aspergillus niger = assay: Antifungal activity against Aspergillus niger ATCC 9029 at 0.98 to 250 ug/mL by NCCLS broth microdilution method; assay type: functional, organism-based; in short: as §4
Candida albicans [32] = assay: Antifungal activity against Candida albicans ATCC 10231 assessed as growth inhibition at 15.6 ug/mL after 24 hrs by microplate reader analysis; assay type: functional; settings: ATCC 10231, 24 h, read-out: GI; in short: as §1
Candida tropicalis [33] = assay: Antifungal activity against Candida tropicalis assessed as growth inhibition at 15.6 ug/mL by microplate reader analysis; assay type: functional; settings: read-out: GI
Candida tropicalis [34] = assay: Antifungal activity against Candida tropicalis assessed as growth inhibition at 125 ug/mL by microplate reader analysis; assay type: functional; settings: read-out: GI
Aspergillus fumigatus = assay: Antifungal activity against Aspergillus fumigatus ATCC 26934 at 0.98 to 250 ug/mL by NCCLS broth microdilution method; assay type: functional, organism-based; in short: as §4
[35] = system: Trichophyton mentagrophytes; assay: Fungicidal activity against Trichophyton mentagrophytes ATCC 9972 at 0.98 to 250 ug/mL after 48 hrs by agar plate dilution method; assay type: functional, organism-based; in short: as §6

`CCCCNc1nc(N)nc(OC)c1N=O` showed an inhibition of growth at 31.25 µg/mL (Candida albicans [1]) of 98.2%, an MIC (Candida tropicalis [2]) of 62.5 µg/mL (≈ 277 µM) and an inhibition of growth at 7.8 µg/mL (Cryptococcus neoformans [3]) of 52.4%. For the same molecule, the inhibition of growth at 62.5 µg/mL (Cryptococcus neoformans [4]) was 85.5%, the MIC [5] was 250 µg/mL (≈ 1110 µM) and the inhibition of growth at 31.25 µg/mL (Candida tropicalis [6]) was 93.2%. It also gave an MIC50 (Cryptococcus neoformans [7]) of 7.8 µg/mL (≈ 34.6 µM), an inhibition of growth at 125 µg/mL (Cryptococcus neoformans [8]) of 100% and an MIC (Trichophyton rubrum [9]) of 250 µg/mL (≈ 1110 µM). For the same molecule, the Activity (Nannizzia gypsea) was “inactive”, the inhibition of growth at 7.8 µg/mL (Candida albicans [10]) was 50.4% and the MFC (Candida albicans [11]) was 250 µg/mL (≈ 1110 µM). The inhibition of growth at 125 µg/mL (Candida albicans [12]) was 100%, the MIC (Candida albicans [13]) was 62.5 µg/mL (≈ 277 µM) and the inhibition of growth at 250 µg/mL (Candida albicans [14]) was 100%. The MIC50 (Candida albicans [15]) was 7.8 µg/mL (≈ 34.6 µM), the inhibition of growth at 250 µg/mL (Cryptococcus neoformans [16]) was 100% and the inhibition of growth at 250 µg/mL (Candida tropicalis [17]) was 100%. For the same molecule, the MIC (Cryptococcus neoformans [18]) was 125 µg/mL (≈ 555 µM), the MIC50 (Candida tropicalis [19]) was 7.8 µg/mL (≈ 34.6 µM) and the inhibition of growth at 62.5 µg/mL (Candida tropicalis [20]) was 100%. For the same molecule, the inhibition of growth at 3.9 µg/mL (Candida albicans [21]) was 20%, the inhibition of growth at 15.6 µg/mL (Cryptococcus neoformans [22]) was 63.1% and the Activity (Trichophyton rubrum [23]) was “inactive”. The inhibition of growth at 7.8 µg/mL (Candida tropicalis [24]) was 57.7%, the inhibition of growth at 3.9 µg/mL (Candida tropicalis [25]) was 16.3% and the inhibition of growth at 62.5 µg/mL (Candida albicans [26]) was 100%. The inhibition of growth at 31.25 µg/mL (Cryptococcus neoformans [27]) was 75%, the inhibition of growth at 3.9 µg/mL (Cryptococcus neoformans [28]) was 11.3% and the MFC (Cryptococcus neoformans [29]) was 250 µg/mL (≈ 1110 µM). The Activity (Aspergillus flavus) was “inactive”, the mortality at 96 h, 35 ug/mL [30] was 0% and the MFC (Candida tropicalis [31]) was 250 µg/mL (≈ 1110 µM). For the same molecule, the Activity (Aspergillus niger) was “inactive”, the inhibition of growth at 15.6 µg/mL (Candida albicans [32]) was 86.2% and the inhibition of growth at 15.6 µg/mL (Candida tropicalis [33]) was 85.2%. The inhibition of growth at 125 µg/mL (Candida tropicalis [34]) was 100%, the Activity (Aspergillus fumigatus) was “inactive” and the Activity [35] was “inactive”.
